# Assays:
# [1] = Metabolic stability in rat liver microsomes assessed as half life at 1 uM incubated up to 60 mins in presence of NADPH by LC-MS/MS analysis; format: ADME, Microsome
# Procedure, shortened: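 Liver microsomes (0.5 mg/mL) incubated at 37 °C with compound at 1.0 μM final, 3 mM MgCl2 and 1 mM NADPH in 100 mM PBS pH 7.4. Samples taken at 0, 5, 15, 30, 60 min; remaining parent measured by LC-MS/MS. k = −slope, T1/2 = 0.693/k, CLint = k/microsomal protein concentration. Midazolam served as control.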
# [2] = Initial plasma concentration in ICR mouse at 2 mg/kg, iv measured up to 24 hrs by LC-MS/MS analysis; format: ADME, organism-based
# Procedure, shortened: (§1)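 Male ICR mice (25.1–28.8 g, n=9), fasted 12 h, given a single i.v. dose of 2.0 mg/kg at 0.4 mg/mL in DMSO/PEG200/saline (1:1:3). Blood sampled at 0, 0.083, 0.25, 0.5, 1, 2, 4, 8, 24 h. Plasma ACN-precipitated and quantified by LC-MS/MS. Parameters derived from composite mean plasma concentration-time data.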
# [3] = Half life in ICR mouse at 2 mg/kg, iv measured up to 24 hrs by LC-MS/MS analysis; format: ADME, organism-based; conditions: in vivo; procedure, shortened: as §1
# HCT-116 = experiment: Antiproliferative activity against human HCT-116 cells assessed as inhibition of cell growth incubated for 72 hrs by Celltiter-Glo luminescent assay; format: functional, cell-based; conditions: HCT-116, 72 h
# Procedure, shortened: (§2)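 Cells seeded in growth medium and held overnight at 37 °C; medium-only wells served as background. DMSO stocks were diluted in medium to 3× final and added; cells incubated 72 h at 37 °C, 5% CO2. Viability read by CellTiter-Glo luminescence after 60 min at room temperature. IC50 from curve fit, mean of duplicate.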
# [4] = molecular target: Cyclin-dependent kinase 2/cyclin E1 (Homo sapiens, UniProt P24941); experiment: Inhibition of CDK2/Cyclin E (unknown origin) preincubated for 20 mins followed by ATP addition and measured after 120 mins in presence of [33P-gamma] ATP by hotspot kinase assay; format: protein-complex assay
# Procedure, shortened: (§3)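 Radiometric filter-binding assay: kinase and substrate in 20 mM Hepes pH 7.5, 10 mM MgCl2, 1 mM EGTA, 0.02% Brij35, 0.02 mg/mL BSA, 0.1 mM Na3VO4, 2 mM DTT, 1% DMSO. Compound (top 1/10/27 μM, 3-fold serial dilutions) preincubated 20 min at 25 °C. ATP plus [γ-33P]ATP added to 10 μM final, reacted 120 min at 25 °C. IC50 from curve fit, duplicate mean.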
# [5] = molecular target: Cyclin-dependent kinase 4/cyclin D1 (Homo sapiens, UniProt P11802); experiment: Inhibition of CDK4/Cyclin D1 (unknown origin) preincubated for 20 mins followed by ATP addition and measured after 120 mins in presence of [33P-gamma] ATP by hotspot kinase assay; format: protein-complex assay; procedure, shortened: as §3
# MDA-MB-231 = experiment: Antiproliferative activity against human MDA-MB-231 cells assessed as inhibition of cell growth incubated for 72 hrs by Celltiter-Glo luminescent assay; format: functional, cell-based; conditions: MDA-MB-231, 72 h; procedure, shortened: as §2
# Chain of Cyclin-dependent kinase 4/cyclin D1 (P11802 whole entry): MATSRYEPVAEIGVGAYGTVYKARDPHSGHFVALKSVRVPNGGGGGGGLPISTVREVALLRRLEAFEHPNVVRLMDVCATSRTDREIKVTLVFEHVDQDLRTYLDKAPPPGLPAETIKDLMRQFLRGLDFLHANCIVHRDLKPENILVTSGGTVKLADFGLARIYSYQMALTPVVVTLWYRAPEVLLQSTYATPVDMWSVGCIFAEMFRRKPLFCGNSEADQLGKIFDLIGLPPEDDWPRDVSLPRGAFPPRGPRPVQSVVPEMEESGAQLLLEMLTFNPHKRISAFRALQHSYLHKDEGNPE
# Chain of Cyclin-dependent kinase 4/cyclin D1 (P24385 whole entry, further chain): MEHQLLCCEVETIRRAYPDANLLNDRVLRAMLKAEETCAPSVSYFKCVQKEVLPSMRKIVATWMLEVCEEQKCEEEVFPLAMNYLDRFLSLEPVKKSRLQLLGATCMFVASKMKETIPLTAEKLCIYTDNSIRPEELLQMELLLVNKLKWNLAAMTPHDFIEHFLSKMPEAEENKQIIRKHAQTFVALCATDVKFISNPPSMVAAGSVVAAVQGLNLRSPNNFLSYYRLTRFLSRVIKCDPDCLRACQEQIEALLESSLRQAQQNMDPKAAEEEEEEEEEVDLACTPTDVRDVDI
structure (smiles),measurement,setting,value
COc1cc(F)ccc1-c1nc(Nc2ccc3c(N4CCOCC4)c(C(C)=O)c(=O)oc3c2)ncc1F,half-life at 1 µM,[1],2.01 min
same,C0 at 24 h,[2],3060 ng/mL
same,half-life,[3],13.8 min
same,IC50,HCT-116,280 nM
same,IC50,[4],1010 nM
same,IC50,[5],471 nM
same,IC50,MDA-MB-231,230 nM

# Reference: ChEMBL document CHEMBL4765336, “Discovery of coumarin derivatives as potent and selective cyclin-dependent kinase 9 (CDK9) inhibitors with high antitumour activity” (Eur J Med Chem, 2020)
